pEC50: −log10 of the molar value. In brackets after ≈: the same amount, converted by molar mass. Activity calls are given as the source filed them. The calls are words filed in the database; no cut-off is given here.
Tests used:
Plasmodium falciparum [1] = assay: Intrinsic antimalarial activity against chloroquine/artemisinin-resistant Plasmodium falciparum NHP4773 harboring CRT K76T mutant assessed as reduction in parasite viability at 500 nM; assay type: functional, organism-based
Plasmodium falciparum [2] = assay: Intrinsic antimalarial activity against chloroquine-sensitive Plasmodium falciparum HB3 isolate MRA-155 assessed as reduction in parasite viability at 500 nM; assay type: functional, organism-based
Plasmodium falciparum [3] = assay: Intrinsic antimalarial activity against chloroquine-resistant Plasmodium falciparum K1 isolate MRA-159 harboring CRT CVIET haplotype mutant assessed as reduction in parasite viability at 500 nM; assay type: functional, organism-based
[4] = system: T1, Chloroquine resistance transporter (Plasmodium falciparum), Q9N623 [K76T]; assay: Inhibition of CRT K76T mutant in chloroquine/artemisinin-resistant Plasmodium falciparum NHP4773 assessed as reversal of chloroquine resistance by measuring reduction in chloroquine IC50 at 500 nM relative to chloroquine alone
T1 sequence (whole entry): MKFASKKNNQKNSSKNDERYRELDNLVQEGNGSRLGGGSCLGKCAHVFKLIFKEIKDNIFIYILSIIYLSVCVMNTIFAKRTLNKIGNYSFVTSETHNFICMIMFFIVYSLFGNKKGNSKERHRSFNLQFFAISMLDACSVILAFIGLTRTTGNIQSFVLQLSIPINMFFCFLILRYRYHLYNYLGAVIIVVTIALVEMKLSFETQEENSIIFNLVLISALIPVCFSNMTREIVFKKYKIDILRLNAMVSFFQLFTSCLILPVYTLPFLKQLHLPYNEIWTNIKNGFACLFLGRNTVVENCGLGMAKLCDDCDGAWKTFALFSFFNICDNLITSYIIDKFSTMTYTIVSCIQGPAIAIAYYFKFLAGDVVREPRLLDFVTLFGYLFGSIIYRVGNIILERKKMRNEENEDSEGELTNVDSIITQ

Plasmodium falciparum K1 [5] = assay: Inhibition of CRT CVIET haplotype mutant in Plasmodium falciparum K1 isolate MRA-159 infected in erythrocytes assessed as chloroquine-coumarin probe accumulation at 10 uM after 10 hrs by Hoechst 33342 staining based flow cytometry (reference value: 35.57 +/- 3.84%); assay type: cell-based; set-up: scale not given: the % may be the effect or the level left
How it was run: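 Infected erythrocyte cultures at 2.5% hematocrit and 7–12% parasitemia, synchronized to late-ring/early-trophozoite stage, were incubated with chloroquine-coumarin probe plus test agent for 10 h at 37 C. Cells were then washed, resuspended in PBS and read by flow cytometry (405 nm excitation, 450/50 filter). Hoechst-stained duplicate wells set parasitemia. Uptake = % infected erythrocytes fluorescent. Controls: PBS (negative), desipramine and parent compound (positive). ≥3 independent experiments; mean ± SEM.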

Plasmodium falciparum [6] = assay: Intrinsic antimalarial activity against chloroquine-sensitive Plasmodium falciparum 3D7 isolate MRA-102 assessed as reduction in parasite viability at 500 nM; assay type: functional, organism-based
Plasmodium falciparum [7] = assay: Intrinsic antimalarial activity against chloroquine-resistant Plasmodium falciparum NHP4559 harboring CRT K76T mutant assessed as reduction in parasite viability at 500 nM; assay type: functional, organism-based
[8] = system: T1, Chloroquine resistance transporter (Plasmodium falciparum), Q9N623 [K76T]; assay: Inhibition of CRT K76T mutant in chloroquine/artemisinin-resistant Plasmodium falciparum ARS272 assessed as reversal of chloroquine resistance by measuring reduction in chloroquine IC50 at 500 nM relative to chloroquine alone
Plasmodium falciparum [9] = assay: Intrinsic antimalarial activity against intermediate chloroquine-resistant Plasmodium falciparum 7G8 isolate MRA-154 harboring CRT SVMNT haplotype mutant assessed as reduction in parasite viability at 500 nM; assay type: functional, organism-based
[10] = system: T1, Chloroquine resistance transporter (Plasmodium falciparum), Q9N623 [K76T]; assay: Inhibition of CRT K76T mutant in chloroquine-resistant Plasmodium falciparum Dd2 isolate MRA-156 assessed as reversal of chloroquine resistance by measuring reduction in chloroquine IC50 at 500 nM relative to chloroquine alone
Plasmodium falciparum K1 [11] = assay: Inhibition of CRT CVIET haplotype mutant in chloroquine-resistant Plasmodium falciparum K1 isolate MRA-159 assessed as reversal of chloroquine resistance by measuring reduction in chloroquine IC50 at 500 nM relative to chloroquine alone
Plasmodium falciparum [12] = assay: Intrinsic antimalarial activity against chloroquine-resistant Plasmodium falciparum Dd2 isolate MRA-156 harboring CRT K76T mutant assessed as reduction in parasite viability at 500 nM; assay type: functional, organism-based
[13] = system: Plasmodium falciparum 7G8; assay: Inhibition of CRT SVMNT haplotype mutant in intermediate chloroquine-resistant Plasmodium falciparum 7G8 isolate MRA-154 t assessed as reversal of chloroquine resistance by measuring reduction in chloroquine IC50 at 500 nM relative to chloroquine alone
Plasmodium falciparum [14] = assay: Potentiation of chloroquine-induced antimalarial activity against chloroquine-sensitive Plasmodium falciparum 3D7 isolate MRA-102 assessed as reduction in chloroquine IC50 at 500 nM relative to chloroquine alone; assay type: functional
Plasmodium falciparum [15] = assay: Intrinsic antimalarial activity against chloroquine/artemisinin-resistant Plasmodium falciparum ARS233 harboring CRT K76T mutant assessed as reduction in parasite viability at 500 nM; assay type: functional, organism-based
[16] = Resistance index, ratio of chloroquine IC50 for chloroquine-resistant Plasmodium falciparum K1 isolate MRA-159 CRT CVIET haplotype mutant to chloroquine IC50 for chloroquine-sensitive Plasmodium falciparum 3D7 isolate MRA-102 at 500 nM
How it was run: (§1)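 Chloroquine IC50 was measured with the chemoreversal agent fixed at 500 nM in K1 or 7G8 and in sensitive 3D7 (means, n = 3). The resistance ratio is the chloroquine IC50 in K1 or 7G8 divided by the chloroquine IC50 in 3D7.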

[17] = system: T1, Chloroquine resistance transporter (Plasmodium falciparum), Q9N623 [K76T]; assay: Inhibition of CRT K76T mutant in chloroquine-resistant Plasmodium falciparum NHP4559 assessed as reversal of chloroquine resistance by measuring reduction in chloroquine IC50 at 500 nM relative to chloroquine alone
Plasmodium falciparum [18] = assay: Potentiation of chloroquine-induced antimalarial activity against chloroquine-sensitive Plasmodium falciparum HB3 isolate MRA-155 assessed as reduction in chloroquine IC50 at 500 nM relative to chloroquine alone; assay type: functional
[19] = Resistance index, ratio of chloroquine IC50 for intermediate chloroquine-resistant Plasmodium falciparum 7G8 isolate MRA-154 CRT SVMNT haplotype mutant to chloroquine IC50 for chloroquine-sensitive Plasmodium falciparum 3D7 isolate MRA-102 at 500 nM; how it was run: as §1
[20] = system: T1, Chloroquine resistance transporter (Plasmodium falciparum), Q9N623 [K76T]; assay: Inhibition of CRT K76T mutant in chloroquine/artemisinin-resistant Plasmodium falciparum ARS233 assessed as reversal of chloroquine resistance by measuring reduction in chloroquine IC50 at 500 nM relative to chloroquine alone
Plasmodium falciparum [21] = assay: Intrinsic antimalarial activity against chloroquine/artemisinin-resistant Plasmodium falciparum ARS272 harboring CRT K76T mutant assessed as reduction in parasite viability at 500 nM; assay type: functional, organism-based
[22] = Inhibition of CRT CVIET haplotype mutant in chloroquine-resistant Plasmodium falciparum K1 isolate MRA-159 assessed as reversal of chloroquine resistance by measuring reduction in chloroquine IC50 relative to chloroquine alone
How it was run: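 Chloroquine IC50 was determined in the presence of a fixed 500 nM chemoreversal agent, against chloroquine alone. The RMI is the ratio of chloroquine IC50 with agent to chloroquine IC50 alone. Mean of n = 3; two-tailed t test versus chloroquine without agent.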

[23] = Aqueous kinetic solubility of compound in pH 7.4 solution incubated for 24 hrs; assay type: physicochemical; details: aqueous solution pH 7.4, pH 7.4; read-out: Kinetic_solubility

SMILES	Activity (Plasmodium falciparum [1])	Activity (Plasmodium falciparum [2])	Activity (Plasmodium falciparum [3])	Ratio IC50 [4]	Activity (Plasmodium falciparum K1 [5]) [%]	Activity (Plasmodium falciparum [6])	Activity (Plasmodium falciparum [7])	Ratio IC50 [8]	Activity (Plasmodium falciparum [9])	Ratio IC50 [10]	Ratio IC50 (Plasmodium falciparum K1 [11])	Activity (Plasmodium falciparum [12])	Ratio IC50 [13]	Ratio IC50 (Plasmodium falciparum [14])	Activity (Plasmodium falciparum [15])	Ratio IC50 [16]	Ratio IC50 [17]	Ratio IC50 (Plasmodium falciparum [18])	Ratio IC50 [19]	Activity (Plasmodium falciparum [21])	also measured
NCC(CCN1CCC(O)CC1)(c1ccccc1)c1ccccc1	inactive	inactive	inactive	0.94	64.8	inactive	inactive	0.93	inactive	0.91	0.74	inactive	0.98	1.13	inactive	13.4	0.95	0.99	5.3	inactive	Ratio IC50 [20]: 0.9
NCC(c1ccccc1)c1ccccc1	inactive	inactive	inactive	0.54	56.4	inactive	inactive	0.37	inactive	0.59	0.45	inactive	0.69	1.11	inactive	8.4	0.52	1.1	3.8	inactive	pEC50 [22]: 6.70; Ratio IC50 [20]: 0.53
N#CC(CCN1CCCCC1)(c1ccccc1)c1ccccc1	inactive	inactive	inactive	0.74	67	inactive	inactive	0.7	inactive	0.76	0.71	inactive	1	1.2	inactive	12.2	0.66	0.98	5.1	inactive	pEC50 [22]: 6.53; Ratio IC50 [20]: 0.7
NCC(CCN1CCN(c2ccc(F)cc2)CC1)(c1ccccc1)c1ccccc1	inactive	inactive	inactive		60.5	inactive	inactive		inactive			inactive			inactive					inactive	
c1ccc2c(c1)CC(N1CCNCC1)c1ccccc1S2 (stereo unspecified)	inactive	inactive	inactive	0.69	69.8	inactive	inactive	0.68	inactive	0.81	0.55	inactive	0.76	1.21	inactive	9.3	0.68	1	3.8	inactive	solubility kinetic at 24 h [23]: 87.1 µg/mL (≈ 294 µM); pEC50 [22]: 6.46; Ratio IC50 [20]: 0.64
Clc1ccc2c(c1)C(N1CCNCC1)Cc1ccccc1S2 (stereo unspecified)	inactive	inactive	inactive	0.73	79.6	inactive	inactive	0.76	inactive	0.83	0.69	inactive	0.88	1.14	inactive	12.4	0.73	0.93	4.8	inactive	solubility kinetic at 24 h [23]: 38.1 µg/mL (≈ 115 µM); Ratio IC50 [20]: 0.71
NC(=O)C(CCN1CCCCC1)(c1ccccc1)c1ccccc1	inactive	inactive	inactive		63.2	inactive	inactive		inactive			inactive			inactive					inactive	
O=C1Cc2ccccc2Sc2ccc(Cl)cc21	inactive	inactive	inactive		49.1	inactive	inactive		inactive			inactive			inactive					inactive	
N[C@@H]1C2CCN(CC2)[C@@H]1C(c1ccccc1)c1ccccc1 (relative stereo)	inactive	inactive	inactive	1.04	52.5	inactive	inactive	0.99	inactive	0.94	0.93	inactive	0.93	1.1	inactive	17.4	0.98	0.99	5.2	inactive	Ratio IC50 [20]: 0.97

From ChEMBL document CHEMBL4428038, “Overcoming chloroquine resistance in malaria: Design, synthesis and structure-activity relationships of novel chemoreversal agents” (Eur J Med Chem, 2016)
